Results as given in ChEMBL document CHEMBL1143323, “Oxidosqualene cyclase from Saccharomyces cerevisiae, Trypanosoma cruzi, Pneumocystis carinii and Arabidopsis thaliana expressed in yeast: a model for the development of novel antiparasitic agents” (Bioorg Med Chem Lett, 2009).

Tested on: not listed separately
Experiment: Selectivity ratio of IC50 for human OSC to IC50 for Pneumocystis carinii OSC

Ratio IC50	SMILES
5	C=CCN(C)Cc1ccc(-c2ccc(C(=O)c3ccc(Br)cc3)cc2)cc1
10	CCN(CCO)CCCCOc1ccc2c(-c3ccc(Br)cc3)nsc2c1
40	C=CCN(C)CCCCCCOc1ccc(-c2nsc3cc(Br)ccc23)cc1

Target: T1, Lanosterol synthase ERG7 (Saccharomyces cerevisiae S288c, UniProt P38604)
T1 sequence (P38604 whole entry): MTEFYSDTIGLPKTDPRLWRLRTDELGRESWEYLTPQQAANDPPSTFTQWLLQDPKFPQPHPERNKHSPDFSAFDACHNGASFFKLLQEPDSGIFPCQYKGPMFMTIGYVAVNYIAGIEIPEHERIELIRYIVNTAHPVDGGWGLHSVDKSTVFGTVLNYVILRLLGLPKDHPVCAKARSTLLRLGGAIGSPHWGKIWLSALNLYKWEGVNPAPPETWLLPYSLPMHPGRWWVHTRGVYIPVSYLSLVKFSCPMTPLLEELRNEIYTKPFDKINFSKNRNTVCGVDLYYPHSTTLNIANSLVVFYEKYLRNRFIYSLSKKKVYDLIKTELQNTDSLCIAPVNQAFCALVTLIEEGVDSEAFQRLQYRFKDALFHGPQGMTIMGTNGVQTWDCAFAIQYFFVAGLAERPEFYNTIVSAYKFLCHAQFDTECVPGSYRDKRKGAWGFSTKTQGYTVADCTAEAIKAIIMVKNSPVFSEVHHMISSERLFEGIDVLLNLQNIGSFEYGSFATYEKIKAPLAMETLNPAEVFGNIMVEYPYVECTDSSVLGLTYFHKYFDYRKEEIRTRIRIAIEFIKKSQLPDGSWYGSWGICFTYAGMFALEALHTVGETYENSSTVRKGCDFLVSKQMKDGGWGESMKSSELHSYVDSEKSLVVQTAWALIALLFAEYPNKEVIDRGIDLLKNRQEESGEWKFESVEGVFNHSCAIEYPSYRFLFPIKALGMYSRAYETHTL
Experiment: Inhibition of yeast OSC expressed in Saccharomyces cerevisiae SMY8
Method in brief: (§1)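 Cell-free homogenates of recombinant OSC-defective S. cerevisiae SMY8 strains, each expressing one OSC: lanosterol cyclase from S. cerevisiae, T. cruzi or P. carinii, or cycloartenol cyclase from A. thaliana. Cyclase activity was measured in homogenates with inhibitor present and IC50 derived. Values are means of two separate experiments, each with duplicate incubations; maximum deviation from the mean under 10%.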

SMILES	IC50 [nM]
CCN(CCO)CCCCC[C@H]1CC[C@H](N(C)S(=O)(=O)c2ccc(C(F)(F)F)cc2)CC1	270
O=C(c1ccc(Cl)cc1)N1CCC(=Cc2ccc(C3=NCCO3)cc2)CC1	670
CCN(CC)C(=O)CCCC[C@H]1CC[C@H](N(C)S(=O)(=O)c2ccc(C(F)(F)F)cc2)CC1	> 100000
C=CCN(C)C/C=C/COc1ccc2c(-c3ccc(Br)cc3)coc2c1	210
C=CCN(C)Cc1ccc(-c2ccc(C(=O)c3ccc(Br)cc3)cc2)cc1	320

Now from value to molecule:

IC50 [nM]	SMILES
600	Brc1ccc(-c2nsc3cc(OCCCCN4CCOCC4)ccc23)cc1
400	Brc1ccc(-c2nsc3cc(CCCCCN4CCOCC4)ccc23)cc1
2200	CCN(CCO)C(C)(C)C#Cc1ccc2c(-c3ccc(Br)cc3)nsc2c1
100000	CC(=O)N(CCO)CCCCOc1ccc2c(-c3ccc(Br)cc3)nsc2c1
700	C=CCN(C)CCCCOc1ccc2c(-c3ccc(Br)cc3)nsc2c1
700	CCN(CCO)CCCCOc1ccc2c(-c3ccc(Br)cc3)nsc2c1
280	C=CCN(C)CCCCCCOc1ccc(-c2nsc3cc(Br)ccc23)cc1

Tested on: not listed separately
Experiment: Inhibition of Trypanosoma cruzi OSC expressed in Saccharomyces cerevisiae SMY8
Method in brief: as §1

SMILES	IC50 [nM]
Brc1ccc(-c2nsc3cc(OCCCCN4CCOCC4)ccc23)cc1	1100
Brc1ccc(-c2nsc3cc(CCCCCN4CCOCC4)ccc23)cc1	1100
CCN(CCO)C(C)(C)C#Cc1ccc2c(-c3ccc(Br)cc3)nsc2c1	4200
CCN(CCO)CCCCC[C@H]1CC[C@H](N(C)S(=O)(=O)c2ccc(C(F)(F)F)cc2)CC1	1600
CC(=O)N(CCO)CCCCOc1ccc2c(-c3ccc(Br)cc3)nsc2c1	5500
O=C(c1ccc(Cl)cc1)N1CCC(=Cc2ccc(C3=NCCO3)cc2)CC1	> 5000
C=CCN(C)CCCCOc1ccc2c(-c3ccc(Br)cc3)nsc2c1	250
CCN(CC)C(=O)CCCC[C@H]1CC[C@H](N(C)S(=O)(=O)c2ccc(C(F)(F)F)cc2)CC1	> 100000
C=CCN(C)Cc1ccc(-c2ccc(C(=O)c3ccc(Br)cc3)cc2)cc1	600
CCN(CCO)CCCCOc1ccc2c(-c3ccc(Br)cc3)nsc2c1	6500
C=CCN(C)CCCCCCOc1ccc(-c2nsc3cc(Br)ccc23)cc1	> 5000

Tested on: not listed separately
Experiment: Inhibition of Pneumocystis carinii OSC expressed in Saccharomyces cerevisiae SMY8
Method in brief: as §1

SMILES	IC50 [nM]
O=C(c1ccc(Cl)cc1)N1CCC(=Cc2ccc(C3=NCCO3)cc2)CC1	> 5000
CCN(CC)C(=O)CCCC[C@H]1CC[C@H](N(C)S(=O)(=O)c2ccc(C(F)(F)F)cc2)CC1	> 100000
C=CCN(C)C/C=C/COc1ccc2c(-c3ccc(Br)cc3)coc2c1	1200
C=CCN(C)Cc1ccc(-c2ccc(C(=O)c3ccc(Br)cc3)cc2)cc1	50

Results, then the molecule that gave them:

IC50 [nM]	SMILES
70	Brc1ccc(-c2nsc3cc(OCCCCN4CCOCC4)ccc23)cc1
50	Brc1ccc(-c2nsc3cc(CCCCCN4CCOCC4)ccc23)cc1
1000	CCN(CCO)C(C)(C)C#Cc1ccc2c(-c3ccc(Br)cc3)nsc2c1
200	C=CCN(C)CCCCOc1ccc2c(-c3ccc(Br)cc3)nsc2c1
50	CCN(CCO)CCCCOc1ccc2c(-c3ccc(Br)cc3)nsc2c1
550	C=CCN(C)CCCCCCOc1ccc(-c2nsc3cc(Br)ccc23)cc1

Target: Cycloartenol synthase (Arabidopsis thaliana, UniProt P38605)
Sequence (P38605 whole entry): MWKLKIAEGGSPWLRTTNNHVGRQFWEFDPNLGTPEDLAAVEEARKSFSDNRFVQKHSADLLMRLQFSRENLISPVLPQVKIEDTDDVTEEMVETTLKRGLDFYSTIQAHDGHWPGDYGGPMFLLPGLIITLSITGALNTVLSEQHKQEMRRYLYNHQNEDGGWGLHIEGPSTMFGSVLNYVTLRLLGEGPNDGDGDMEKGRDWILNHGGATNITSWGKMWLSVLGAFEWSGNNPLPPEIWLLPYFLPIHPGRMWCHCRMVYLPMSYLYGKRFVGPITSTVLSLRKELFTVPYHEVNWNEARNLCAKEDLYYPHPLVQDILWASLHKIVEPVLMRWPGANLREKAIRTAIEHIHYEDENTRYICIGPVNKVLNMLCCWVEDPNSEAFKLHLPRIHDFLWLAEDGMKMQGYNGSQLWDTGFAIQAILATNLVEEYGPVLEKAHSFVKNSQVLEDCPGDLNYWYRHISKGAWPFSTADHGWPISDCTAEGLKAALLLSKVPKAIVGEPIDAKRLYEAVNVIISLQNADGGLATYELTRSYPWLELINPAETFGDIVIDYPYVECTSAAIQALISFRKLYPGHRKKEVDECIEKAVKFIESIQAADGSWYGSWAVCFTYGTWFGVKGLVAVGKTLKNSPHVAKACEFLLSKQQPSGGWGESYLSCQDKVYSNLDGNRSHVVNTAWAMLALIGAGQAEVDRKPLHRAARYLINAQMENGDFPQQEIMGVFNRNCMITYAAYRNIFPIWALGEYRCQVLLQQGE
Experiment: Inhibition of Arabidopsis thaliana cycloartenol synthase expressed in Saccharomyces cerevisiae SMY8
Method in brief: as §1

SMILES	IC50 [nM]
CCN(CCO)CCCCC[C@H]1CC[C@H](N(C)S(=O)(=O)c2ccc(C(F)(F)F)cc2)CC1	3000
O=C(c1ccc(Cl)cc1)N1CCC(=Cc2ccc(C3=NCCO3)cc2)CC1	2500
CCN(CC)C(=O)CCCC[C@H]1CC[C@H](N(C)S(=O)(=O)c2ccc(C(F)(F)F)cc2)CC1	2000
C=CCN(C)C/C=C/COc1ccc2c(-c3ccc(Br)cc3)coc2c1	3000
C=CCN(C)Cc1ccc(-c2ccc(C(=O)c3ccc(Br)cc3)cc2)cc1	250

Further lines, results first:

IC50 [nM]	SMILES
480	Brc1ccc(-c2nsc3cc(OCCCCN4CCOCC4)ccc23)cc1
650	Brc1ccc(-c2nsc3cc(CCCCCN4CCOCC4)ccc23)cc1
1250	CCN(CCO)C(C)(C)C#Cc1ccc2c(-c3ccc(Br)cc3)nsc2c1
800	CC(=O)N(CCO)CCCCOc1ccc2c(-c3ccc(Br)cc3)nsc2c1
70	C=CCN(C)CCCCOc1ccc2c(-c3ccc(Br)cc3)nsc2c1
2300	CCN(CCO)CCCCOc1ccc2c(-c3ccc(Br)cc3)nsc2c1
10000	C=CCN(C)CCCCCCOc1ccc(-c2nsc3cc(Br)ccc23)cc1

Target: T2, Lanosterol synthase (Homo sapiens, UniProt P48449)
T2 sequence (P48449 whole entry): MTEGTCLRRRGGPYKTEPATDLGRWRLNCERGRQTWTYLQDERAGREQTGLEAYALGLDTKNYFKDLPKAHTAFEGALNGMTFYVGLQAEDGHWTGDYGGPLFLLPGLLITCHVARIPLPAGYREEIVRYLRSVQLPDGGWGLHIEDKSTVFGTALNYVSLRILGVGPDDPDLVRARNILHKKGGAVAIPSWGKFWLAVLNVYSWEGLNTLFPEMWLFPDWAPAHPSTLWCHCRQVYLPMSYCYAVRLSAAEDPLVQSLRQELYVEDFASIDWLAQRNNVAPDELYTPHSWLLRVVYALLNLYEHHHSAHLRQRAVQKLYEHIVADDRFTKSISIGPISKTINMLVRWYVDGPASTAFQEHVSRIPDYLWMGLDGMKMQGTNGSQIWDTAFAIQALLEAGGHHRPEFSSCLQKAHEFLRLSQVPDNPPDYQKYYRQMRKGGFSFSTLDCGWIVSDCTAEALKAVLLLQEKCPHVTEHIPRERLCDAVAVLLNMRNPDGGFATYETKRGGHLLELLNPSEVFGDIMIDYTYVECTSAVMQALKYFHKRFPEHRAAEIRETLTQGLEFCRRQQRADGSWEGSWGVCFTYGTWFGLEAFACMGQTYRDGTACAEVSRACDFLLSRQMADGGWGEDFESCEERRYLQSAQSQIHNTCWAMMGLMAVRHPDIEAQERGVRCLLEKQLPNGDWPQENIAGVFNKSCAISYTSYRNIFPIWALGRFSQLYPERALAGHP
Experiment: Inhibition of human OSC expressed in Saccharomyces cerevisiae SMY8

SMILES	IC50 [nM]
CCN(CCO)CCCCC[C@H]1CC[C@H](N(C)S(=O)(=O)c2ccc(C(F)(F)F)cc2)CC1	450
O=C(c1ccc(Cl)cc1)N1CCC(=Cc2ccc(C3=NCCO3)cc2)CC1	1150
CCN(CC)C(=O)CCCC[C@H]1CC[C@H](N(C)S(=O)(=O)c2ccc(C(F)(F)F)cc2)CC1	> 10000
C=CCN(C)C/C=C/COc1ccc2c(-c3ccc(Br)cc3)coc2c1	90000
C=CCN(C)Cc1ccc(-c2ccc(C(=O)c3ccc(Br)cc3)cc2)cc1	250

Other lines, results leading:

IC50 [nM]	SMILES
120	Brc1ccc(-c2nsc3cc(OCCCCN4CCOCC4)ccc23)cc1
100	Brc1ccc(-c2nsc3cc(CCCCCN4CCOCC4)ccc23)cc1
11500	CCN(CCO)C(C)(C)C#Cc1ccc2c(-c3ccc(Br)cc3)nsc2c1
> 1000	CC(=O)N(CCO)CCCCOc1ccc2c(-c3ccc(Br)cc3)nsc2c1
260	C=CCN(C)CCCCOc1ccc2c(-c3ccc(Br)cc3)nsc2c1
520	CCN(CCO)CCCCOc1ccc2c(-c3ccc(Br)cc3)nsc2c1
20300	C=CCN(C)CCCCCCOc1ccc(-c2nsc3cc(Br)ccc23)cc1
